{"source": "ChEMBL document CHEMBL3044834", "about": "“Novel protoporphyrinogen oxidase inhibitors: 3H-pyrazolo[3,4-d][1,2,3]triazin-4-one derivatives” (J Agric Food Chem, 2008)", "assay_type_in_all_cases": "functional", "key": {"[1]": {"tested_on": "Brassica rapa subsp. oleifera", "assay": "Herbicidal activity against Brassica rapa subsp. oleifera assessed as inhibition of fresh weed plant weight at 1500 g/ha using pre-emergence treatment protocol"}, "Echinochloa crus-galli [2]": {"tested_on": "Echinochloa crus-galli", "assay": "Herbicidal activity against Echinochloa crus-galli (barnyard grass) assessed as inhibition of fresh weed plant weight at 187.5 g/ha using post-emergence treatment protocol", "procedure,_shortened": "(§1)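 Test compounds made up as emulsions by dissolving in 100 µL N,N-dimethylformamide, then adding a little Tween 20 and water. For post-emergence, weed seedlings at one leaf and one stem were sprayed at the same rates as the pre-emergence test. Fresh weight was recorded 15 days after treatment and expressed as percent inhibition versus controls. All treatments were run in triplicate.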"}, "Amaranthus retroflexus [3]": {"tested_on": "Amaranthus retroflexus", "assay": "Herbicidal activity against Amaranthus retroflexus assessed as inhibition of fresh weed plant weight at 187.5 g/ha using post-emergence treatment protocol", "procedure,_shortened": "as §1"}, "Amaranthus retroflexus [4]": {"tested_on": "Amaranthus retroflexus", "assay": "Herbicidal activity against Amaranthus retroflexus assessed as inhibition of fresh weed plant weight at 1500 g/ha using post-emergence treatment protocol", "procedure,_shortened": "as §1"}, "[5]": {"tested_on": "Brassica rapa subsp. oleifera", "assay": "Herbicidal activity against Brassica rapa subsp. oleifera assessed as inhibition of fresh weed plant weight at 187.5 g/ha using post-emergence treatment protocol", "procedure,_shortened": "as §1"}, "Amaranthus retroflexus [6]": {"tested_on": "Amaranthus retroflexus", "assay": "Herbicidal activity against Amaranthus retroflexus assessed as inhibition of fresh weed plant weight at 750 g/ha using pre-emergence treatment protocol", "procedure,_shortened": "as §1"}, "Echinochloa crus-galli [7]": {"tested_on": "Echinochloa crus-galli", "assay": "Herbicidal activity against Echinochloa crus-galli (barnyard grass) assessed as inhibition of fresh weed plant weight at 375 g/ha using post-emergence treatment protocol", "procedure,_shortened": "as §1"}, "Echinochloa crus-galli [8]": {"tested_on": "Echinochloa crus-galli", "assay": "Herbicidal activity against Echinochloa crus-galli (barnyard grass) assessed as inhibition of fresh weed plant weight at 1500 g/ha using pre-emergence treatment protocol"}, "Digitaria sanguinalis [9]": {"tested_on": "Digitaria sanguinalis", "assay": "Herbicidal activity against Digitaria sanguinalis (hairy crabgrass) assessed as inhibition of fresh weed plant weight at 750 g/ha using pre-emergence treatment protocol"}, "Digitaria sanguinalis [10]": {"tested_on": "Digitaria sanguinalis", "assay": "Herbicidal activity against Digitaria sanguinalis (hairy crabgrass) assessed as inhibition of fresh weed plant weight at 1500 g/ha using post-emergence treatment protocol", "procedure,_shortened": "as §1"}, "[11]": {"tested_on": "Brassica rapa subsp. oleifera", "assay": "Herbicidal activity against Brassica rapa subsp. oleifera assessed as inhibition of fresh weed plant weight at 375 g/ha using pre-emergence treatment protocol"}, "Digitaria sanguinalis [12]": {"tested_on": "Digitaria sanguinalis", "assay": "Herbicidal activity against Digitaria sanguinalis (hairy crabgrass) assessed as inhibition of fresh weed plant weight at 750 g/ha using post-emergence treatment protocol", "procedure,_shortened": "as §1"}, "Amaranthus retroflexus [13]": {"tested_on": "Amaranthus retroflexus", "assay": "Herbicidal activity against Amaranthus retroflexus assessed as inhibition of fresh weed plant weight at 750 g/ha using post-emergence treatment protocol", "procedure,_shortened": "as §1"}, "[14]": {"tested_on": "Brassica rapa subsp. oleifera", "assay": "Herbicidal activity against Brassica rapa subsp. oleifera assessed as inhibition of fresh weed plant weight at 93.75 g/ha using pre-emergence treatment protocol"}, "Echinochloa crus-galli [15]": {"tested_on": "Echinochloa crus-galli", "assay": "Herbicidal activity against Echinochloa crus-galli (barnyard grass) assessed as inhibition of fresh weed plant weight at 750 g/ha using post-emergence treatment protocol", "procedure,_shortened": "as §1"}, "Echinochloa crus-galli [16]": {"tested_on": "Echinochloa crus-galli", "assay": "Herbicidal activity against Echinochloa crus-galli (barnyard grass) assessed as inhibition of fresh weed plant weight at 375 g/ha using pre-emergence treatment protocol", "procedure,_shortened": "as §1"}, "Digitaria sanguinalis [17]": {"tested_on": "Digitaria sanguinalis", "assay": "Herbicidal activity against Digitaria sanguinalis (hairy crabgrass) assessed as inhibition of fresh weed plant weight at 187.5 g/ha using post-emergence treatment protocol", "procedure,_shortened": "as §1"}, "Echinochloa crus-galli [18]": {"tested_on": "Echinochloa crus-galli", "assay": "Herbicidal activity against Echinochloa crus-galli (barnyard grass) assessed as inhibition of fresh weed plant weight at 93.75 g/ha using pre-emergence treatment protocol"}, "Echinochloa crus-galli [19]": {"tested_on": "Echinochloa crus-galli", "assay": "Herbicidal activity against Echinochloa crus-galli (barnyard grass) assessed as inhibition of fresh weed plant weight at 1500 g/ha using post-emergence treatment protocol", "procedure,_shortened": "as §1"}, "Digitaria sanguinalis [20]": {"tested_on": "Digitaria sanguinalis", "assay": "Herbicidal activity against Digitaria sanguinalis (hairy crabgrass) assessed as inhibition of fresh weed plant weight at 93.75 g/ha using pre-emergence treatment protocol"}, "Amaranthus retroflexus [21]": {"tested_on": "Amaranthus retroflexus", "assay": "Herbicidal activity against Amaranthus retroflexus assessed as inhibition of fresh weed plant weight at 375 g/ha using post-emergence treatment protocol", "procedure,_shortened": "as §1"}, "Amaranthus retroflexus [22]": {"tested_on": "Amaranthus retroflexus", "assay": "Herbicidal activity against Amaranthus retroflexus assessed as inhibition of fresh weed plant weight at 93.75 g/ha using pre-emergence treatment protocol"}, "Digitaria sanguinalis [23]": {"tested_on": "Digitaria sanguinalis", "assay": "Herbicidal activity against Digitaria sanguinalis (hairy crabgrass) assessed as inhibition of fresh weed plant weight at 1500 g/ha using pre-emergence treatment protocol"}, "[24]": {"tested_on": "Brassica rapa subsp. oleifera", "assay": "Herbicidal activity against Brassica rapa subsp. oleifera assessed as inhibition of fresh weed plant weight at 93.75 g/ha using post-emergence treatment protocol", "procedure,_shortened": "as §1"}, "Echinochloa crus-galli [25]": {"tested_on": "Echinochloa crus-galli", "assay": "Herbicidal activity against Echinochloa crus-galli (barnyard grass) assessed as inhibition of fresh weed plant weight at 750 g/ha using pre-emergence treatment protocol"}, "Amaranthus retroflexus [26]": {"tested_on": "Amaranthus retroflexus", "assay": "Herbicidal activity against Amaranthus retroflexus assessed as inhibition of fresh weed plant weight at 93.75 g/ha using post-emergence treatment protocol", "procedure,_shortened": "as §1"}, "Digitaria sanguinalis [27]": {"tested_on": "Digitaria sanguinalis", "assay": "Herbicidal activity against Digitaria sanguinalis (hairy crabgrass) assessed as inhibition of fresh weed plant weight at 375 g/ha using pre-emergence treatment protocol"}, "[28]": {"tested_on": "Brassica rapa subsp. oleifera", "assay": "Herbicidal activity against Brassica rapa subsp. oleifera assessed as inhibition of fresh weed plant weight at 750 g/ha using post-emergence treatment protocol", "procedure,_shortened": "as §1"}, "[29]": {"tested_on": "Brassica rapa subsp. oleifera", "assay": "Herbicidal activity against Brassica rapa subsp. oleifera assessed as inhibition of fresh weed plant weight at 750 g/ha using pre-emergence treatment protocol"}, "Echinochloa crus-galli [30]": {"tested_on": "Echinochloa crus-galli", "assay": "Herbicidal activity against Echinochloa crus-galli (barnyard grass) assessed as inhibition of fresh weed plant weight at 93.75 g/ha using post-emergence treatment protocol", "procedure,_shortened": "as §1"}, "[31]": {"tested_on": "Brassica rapa subsp. oleifera", "assay": "Herbicidal activity against Brassica rapa subsp. oleifera assessed as inhibition of fresh weed plant weight at 1500 g/ha using post-emergence treatment protocol", "procedure,_shortened": "as §1"}, "Amaranthus retroflexus [32]": {"tested_on": "Amaranthus retroflexus", "assay": "Herbicidal activity against Amaranthus retroflexus assessed as inhibition of fresh weed plant weight at 1500 g/ha using pre-emergence treatment protocol"}, "[33]": {"tested_on": "Brassica rapa subsp. oleifera", "assay": "Herbicidal activity against Brassica rapa subsp. oleifera assessed as inhibition of fresh weed plant weight at 375 g/ha using post-emergence treatment protocol", "procedure,_shortened": "as §1"}, "Digitaria sanguinalis [34]": {"tested_on": "Digitaria sanguinalis", "assay": "Herbicidal activity against Digitaria sanguinalis (hairy crabgrass) assessed as inhibition of fresh weed plant weight at 375 g/ha using post-emergence treatment protocol", "procedure,_shortened": "as §1"}, "[35]": {"tested_on": "Brassica rapa subsp. oleifera", "assay": "Herbicidal activity against Brassica rapa subsp. oleifera assessed as inhibition of fresh weed plant weight at 187.5 g/ha using pre-emergence treatment protocol"}, "Echinochloa crus-galli [36]": {"tested_on": "Echinochloa crus-galli", "assay": "Herbicidal activity against Echinochloa crus-galli (barnyard grass) assessed as inhibition of fresh weed plant weight at 187.5 g/ha using pre-emergence treatment protocol", "procedure,_shortened": "as §1"}, "Amaranthus retroflexus [37]": {"tested_on": "Amaranthus retroflexus", "assay": "Herbicidal activity against Amaranthus retroflexus assessed as inhibition of fresh weed plant weight at 187.5 g/ha using pre-emergence treatment protocol"}, "Amaranthus retroflexus [38]": {"tested_on": "Amaranthus retroflexus", "assay": "Herbicidal activity against Amaranthus retroflexus assessed as inhibition of fresh weed plant weight at 375 g/ha using pre-emergence treatment protocol"}, "Digitaria sanguinalis [39]": {"tested_on": "Digitaria sanguinalis", "assay": "Herbicidal activity against Digitaria sanguinalis (hairy crabgrass) assessed as inhibition of fresh weed plant weight at 93.75 g/ha using post-emergence treatment protocol", "procedure,_shortened": "as §1"}, "Digitaria sanguinalis [40]": {"tested_on": "Digitaria sanguinalis", "assay": "Herbicidal activity against Digitaria sanguinalis (hairy crabgrass) assessed as inhibition of fresh weed plant weight at 187.5 g/ha using pre-emergence treatment protocol"}}}
{"molecule": "C#CCN1C(=O)COc2cc(F)c(-n3nnc4nn(CC=C)cc4c3=O)cc21", "values": [{"measurement": "inhibition at 1500 g/ha", "setting": "[1]", "value": 100, "unit": "%"}, {"measurement": "inhibition at 187.5 g/ha", "setting": "Echinochloa crus-galli [2]", "value": 14.7, "unit": "%"}, {"measurement": "inhibition at 187.5 g/ha", "setting": "Amaranthus retroflexus [3]", "value": 40.5, "unit": "%"}, {"measurement": "inhibition at 1500 g/ha", "setting": "Amaranthus retroflexus [4]", "value": 100, "unit": "%"}, {"measurement": "inhibition at 187.5 g/ha", "setting": "[5]", "value": 0, "unit": "%"}, {"measurement": "inhibition at 750 g/ha", "setting": "Amaranthus retroflexus [6]", "value": 100, "unit": "%"}, {"measurement": "inhibition at 375 g/ha", "setting": "Echinochloa crus-galli [7]", "value": 17.6, "unit": "%"}, {"measurement": "inhibition at 1500 g/ha", "setting": "Echinochloa crus-galli [8]", "value": 100, "unit": "%"}, {"measurement": "inhibition at 750 g/ha", "setting": "Digitaria sanguinalis [9]", "value": 67.4, "unit": "%"}, {"measurement": "inhibition at 1500 g/ha", "setting": "Digitaria sanguinalis [10]", "value": 32.7, "unit": "%"}, {"measurement": "inhibition at 375 g/ha", "setting": "[11]", "value": 100, "unit": "%"}, {"measurement": "inhibition at 750 g/ha", "setting": "Digitaria sanguinalis [12]", "value": 0, "unit": "%"}, {"measurement": "inhibition at 750 g/ha", "setting": "Amaranthus retroflexus [13]", "value": 100, "unit": "%"}, {"measurement": "inhibition at 93.75 g/ha", "setting": "[14]", "value": 26, "unit": "%"}, {"measurement": "inhibition at 750 g/ha", "setting": "Echinochloa crus-galli [15]", "value": 23.6, "unit": "%"}, {"measurement": "inhibition at 375 g/ha", "setting": "Echinochloa crus-galli [16]", "value": 49.1, "unit": "%"}, {"measurement": "inhibition at 187.5 g/ha", "setting": "Digitaria sanguinalis [17]", "value": 0, "unit": "%"}, {"measurement": "inhibition at 93.75 g/ha", "setting": "Echinochloa crus-galli [18]", "value": 3.5, "unit": "%"}, {"measurement": "inhibition at 1500 g/ha", "setting": "Echinochloa crus-galli [19]", "value": 38.7, "unit": "%"}, {"measurement": "inhibition at 93.75 g/ha", "setting": "Digitaria sanguinalis [20]", "value": 6.1, "unit": "%"}, {"measurement": "inhibition at 375 g/ha", "setting": "Amaranthus retroflexus [21]", "value": 48.8, "unit": "%"}, {"measurement": "inhibition at 93.75 g/ha", "setting": "Amaranthus retroflexus [22]", "value": 100, "unit": "%"}, {"measurement": "inhibition at 1500 g/ha", "setting": "Digitaria sanguinalis [23]", "value": 80.7, "unit": "%"}, {"measurement": "inhibition at 93.75 g/ha", "setting": "[24]", "value": 0, "unit": "%"}, {"measurement": "inhibition at 750 g/ha", "setting": "Echinochloa crus-galli [25]", "value": 95.7, "unit": "%"}, {"measurement": "inhibition at 93.75 g/ha", "setting": "Amaranthus retroflexus [26]", "value": 30.6, "unit": "%"}, {"measurement": "inhibition at 375 g/ha", "setting": "Digitaria sanguinalis [27]", "value": 24.5, "unit": "%"}, {"measurement": "inhibition at 750 g/ha", "setting": "[28]", "value": 50.4, "unit": "%"}, {"measurement": "inhibition at 750 g/ha", "setting": "[29]", "value": 100, "unit": "%"}, {"measurement": "inhibition at 93.75 g/ha", "setting": "Echinochloa crus-galli [30]", "value": 12.1, "unit": "%"}, {"measurement": "inhibition at 1500 g/ha", "setting": "[31]", "value": 70.9, "unit": "%"}, {"measurement": "inhibition at 1500 g/ha", "setting": "Amaranthus retroflexus [32]", "value": 100, "unit": "%"}, {"measurement": "inhibition at 375 g/ha", "setting": "[33]", "value": 38.9, "unit": "%"}, {"measurement": "inhibition at 375 g/ha", "setting": "Digitaria sanguinalis [34]", "value": 0, "unit": "%"}, {"measurement": "inhibition at 187.5 g/ha", "setting": "[35]", "value": 90.8, "unit": "%"}, {"measurement": "inhibition at 187.5 g/ha", "setting": "Echinochloa crus-galli [36]", "value": 13.3, "unit": "%"}, {"measurement": "inhibition at 187.5 g/ha", "setting": "Amaranthus retroflexus [37]", "value": 100, "unit": "%"}, {"measurement": "inhibition at 375 g/ha", "setting": "Amaranthus retroflexus [38]", "value": 100, "unit": "%"}, {"measurement": "inhibition at 93.75 g/ha", "setting": "Digitaria sanguinalis [39]", "value": 0, "unit": "%"}, {"measurement": "inhibition at 187.5 g/ha", "setting": "Digitaria sanguinalis [40]", "value": 16.3, "unit": "%"}]}
